Assay results reported in ChEMBL document CHEMBL2311431, “Synthesis and biological evaluation of some 5-arylidene-2-(1,3-thiazol-2-ylimino)-1,3-thiazolidin-4-ones as dual anti-inflammatory/antimicrobial agents” (Bioorg Med Chem, 2013).
pIC50: −log10 of the molar value. Converted amounts (≈) assume the structure as drawn. The source made the active and inactive calls. No cut-off for these calls is given here.

Assays:
[1] = tested on: Mus musculus; experiment: Acute toxicity in AKR mouse up to 0.5 mmol/kg, ip; format: organism-based; conditions: in vivo
[2] = tested on: Mus musculus; experiment: Antiinflammatory activity in AKR mouse assessed as inhibition of carrageenan-induced paw edema at 0.01 mmol/kg, ip measured after 3.5 hrs of carrageenan-challenge; format: functional
Outline: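 AKR mice of both sexes (pregnant females excluded), 6-10 per group, fasted during the experiment. Edema induced by intradermal 0.05 mL of 2% carrageenin into the right hind paw. Compound given at 0.01 mmol/kg ip, suspended in water with Tween-80, at the same time as carrageenin.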

[3] = biological target: T1, Prostaglandin G/H synthase 1 (Ovis aries) (UniProt P05979); experiment: Inhibition of ovine COX1 assessed as inhibition of PGF2a production by enzyme immunoassay; parameters: concentration or dose not given beside the values
T1 sequence (whole entry): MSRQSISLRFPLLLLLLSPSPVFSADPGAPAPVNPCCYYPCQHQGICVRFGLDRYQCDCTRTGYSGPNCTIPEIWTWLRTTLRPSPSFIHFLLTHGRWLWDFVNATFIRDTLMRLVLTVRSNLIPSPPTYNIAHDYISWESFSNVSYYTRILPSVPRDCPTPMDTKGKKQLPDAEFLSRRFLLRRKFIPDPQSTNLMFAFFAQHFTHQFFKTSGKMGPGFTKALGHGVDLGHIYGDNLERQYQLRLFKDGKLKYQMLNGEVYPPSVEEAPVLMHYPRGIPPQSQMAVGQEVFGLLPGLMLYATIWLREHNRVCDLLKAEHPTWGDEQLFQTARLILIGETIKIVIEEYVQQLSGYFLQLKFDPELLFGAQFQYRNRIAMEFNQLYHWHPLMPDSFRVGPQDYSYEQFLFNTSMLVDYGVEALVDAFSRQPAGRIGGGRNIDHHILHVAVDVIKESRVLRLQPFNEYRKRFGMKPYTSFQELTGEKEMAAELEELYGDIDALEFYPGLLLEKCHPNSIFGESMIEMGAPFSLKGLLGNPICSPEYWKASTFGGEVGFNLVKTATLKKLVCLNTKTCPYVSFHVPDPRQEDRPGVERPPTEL
Outline: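 Ovine COX-1 from a commercial screening kit, tested with 0.1 µM arachidonic acid, which is below the saturating level. COX-derived PGH2 is reduced by SnCl2 to PGF2a, quantified by enzyme immunoassay with a broad prostaglandin antibody. At least triplicate.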

[4] = Inhibition of soybean lipoxygenase assessed as inhibition of sodium linolate conversion to 13-hydroperoxylinoleic acid after 4 mins by spectrophotometry; parameters: species or system Glycine max; conditions: for pIC50: read-out: IC50
[5] = tested on: Aspergillus niger; experiment: Fungicidal activity against Aspergillus niger ATCC 6275 after 72 hrs by serial subcultivation method; format: functional; conditions: ATCC 6275, 72 h
[6] = tested on: Aspergillus niger; experiment: Antifungal activity against Aspergillus niger ATCC 6275 after 72 hrs by serial dilution technique; format: functional; conditions: ATCC 6275, 72 h
Outline: (§1)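 Serial dilution in malt broth; compounds from 1 mg/ml stocks in 5% DMSO; 72 h at 28 °C. MIC is the lowest concentration with no visible growth under a binocular microscope. Run in duplicate, repeated three times.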

[7] = tested on: Aspergillus fumigatus; experiment: Fungicidal activity against Aspergillus fumigatus after 72 hrs by serial subcultivation method; format: functional
[8] = tested on: Aspergillus flavus; experiment: Fungicidal activity against Aspergillus flavus ATCC 9643 after 72 hrs by serial subcultivation method; format: functional; conditions: ATCC 9643, 72 h
[9] = tested on: Trichoderma viride; experiment: Fungicidal activity against Trichoderma viride IAM 5061 after 72 hrs by serial subcultivation method; format: functional; conditions: IAM 5061, 72 h
[10] = tested on: Penicillium ochrochloron; experiment: Fungicidal activity against Penicillium ochrochloron ATCC 9112 after 72 hrs by serial subcultivation method; format: functional; conditions: ATCC 9112, 72 h
[11] = tested on: Aspergillus flavus; experiment: Antifungal activity against Aspergillus flavus ATCC 9643 after 72 hrs by serial dilution technique; format: functional; conditions: ATCC 9643, 72 h; outline: as §1
[12] = tested on: Talaromyces funiculosus; experiment: Fungicidal activity against Penicillium funiculosum ATCC 36839 after 72 hrs by serial subcultivation method; format: functional; conditions: ATCC 36839, 72 h
[13] = tested on: Aspergillus fumigatus; experiment: Antifungal activity against Aspergillus fumigatus after 72 hrs by serial dilution technique; format: functional; outline: as §1
[14] = tested on: Trichoderma viride; experiment: Antifungal activity against Trichoderma viride IAM 5061 after 72 hrs by serial dilution technique; format: functional; conditions: IAM 5061, 72 h; outline: as §1
[15] = tested on: Penicillium ochrochloron; experiment: Antifungal activity against Penicillium ochrochloron ATCC 9112 after 72 hrs by serial dilution technique; format: functional; conditions: ATCC 9112, 72 h; outline: as §1
[16] = tested on: Talaromyces funiculosus; experiment: Antifungal activity against Penicillium funiculosum ATCC 36839 after 72 hrs by serial dilution technique; format: functional; conditions: ATCC 36839, 72 h; outline: as §1
[17] = tested on: Escherichia coli; experiment: Bactericidal activity against Escherichia coli ATCC 35210 after 72 hrs by serial subcultivation method; format: functional; conditions: ATCC 35210, 72 h
[18] = tested on: Pseudomonas aeruginosa; experiment: Bactericidal activity against Pseudomonas aeruginosa ATCC 27853 after 72 hrs by serial subcultivation method; format: functional; conditions: ATCC 27853, 72 h
[19] = tested on: Listeria monocytogenes; experiment: Bactericidal activity against Listeria monocytogenes NCTC 7973 after 72 hrs by serial subcultivation method; format: functional; conditions: NCTC 7973, 72 h
[20] = tested on: Bacillus cereus; experiment: Bactericidal activity against Bacillus cereus clinical isolate after 72 hrs by serial subcultivation method; format: functional
[21] = tested on: Micrococcus flavus; experiment: Bactericidal activity against Micrococcus flavus ATCC 10240 after 72 hrs by serial subcultivation method; format: functional; conditions: ATCC 10240, 72 h
[22] = tested on: Staphylococcus aureus; experiment: Bactericidal activity against Staphylococcus aureus ATCC 6538 after 72 hrs by serial subcultivation method; format: functional; conditions: ATCC 6538, 72 h
[23] = tested on: Escherichia coli; experiment: Antibacterial activity against Escherichia coli ATCC 35210 after 24 hr by microdilution test; format: functional; conditions: ATCC 35210, 24 h
Outline: (§2)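 Broth microdilution in LB medium, about 1.0×10^4 cfu per well; compounds from 1 mg/ml stocks in 5% DMSO. Incubated 24 h. MIC is the lowest concentration with no visible growth under a binocular microscope. Run in duplicate, repeated three times.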

[24] = tested on: Listeria monocytogenes; experiment: Antibacterial activity against Listeria monocytogenes NCTC 7973 after 24 hr by microdilution test; format: functional; conditions: NCTC 7973, 24 h; outline: as §2
[25] = tested on: Pseudomonas aeruginosa; experiment: Antibacterial activity against Pseudomonas aeruginosa ATCC 27853 after 24 hr by microdilution test; format: functional; conditions: ATCC 27853, 24 h; outline: as §2
[26] = tested on: Micrococcus flavus; experiment: Antibacterial activity against Micrococcus flavus ATCC 10240 after 24 hr by microdilution test; format: functional; conditions: ATCC 10240, 24 h; outline: as §2
[27] = tested on: Bacillus cereus; experiment: Antibacterial activity against Bacillus cereus clinical isolate after 24 hr by microdilution test; format: functional; outline: as §2
[28] = tested on: Staphylococcus aureus; experiment: Antibacterial activity against Staphylococcus aureus ATCC 6538 after 24 hr by microdilution test; format: functional; conditions: ATCC 6538, 24 h; outline: as §2

Structure (SMILES)	inhibition ([3]; concentration not given here) [%]	pIC50 [4]	MFC [5] [µM]	MIC [6] [µM]	MFC [7] [µM]	MFC [8] [µM]	MFC [9] [µM]	MFC [10] [µM]	MBC [17] [µM]	MBC [18] [µM]	MBC [19] [µM]	MBC [20] [µM]	MBC [21] [µM]	MBC [22] [µM]	MIC [23] [µM]	MIC [24] [µM]	MIC [25] [µM]	MIC [26] [µM]	MIC [27] [µM]	MIC [28] [µM]	further results
Cc1csc(/N=C2\NC(=O)/C(=C/c3ccc(Cl)cc3)S2)n1	74	4.12	15.2 (≈ 5.1 µg/mL)	15.2 (≈ 5.1 µg/mL)	15.2 (≈ 5.1 µg/mL)	15.2 (≈ 5.1 µg/mL)	15.2 (≈ 5.1 µg/mL)	15.2 (≈ 5.1 µg/mL)	240 (≈ 80.6 µg/mL)	120 (≈ 40.3 µg/mL)	60 (≈ 20.2 µg/mL)	30 (≈ 10.1 µg/mL)	60 (≈ 20.2 µg/mL)	240 (≈ 80.6 µg/mL)	120 (≈ 40.3 µg/mL)	30 (≈ 10.1 µg/mL)	30 (≈ 10.1 µg/mL)	30 (≈ 10.1 µg/mL)	30 (≈ 10.1 µg/mL)	120 (≈ 40.3 µg/mL)	Activity [1]: Non-toxic; inhibition in vivo at 10 µmol/kg [2]: 42%; MIC [11]: 15.2 µM (≈ 5.1 µg/mL); MFC [12]: 15.2 µM (≈ 5.1 µg/mL); MIC [13]: 15.2 µM (≈ 5.1 µg/mL); MIC [14]: 7.6 µM (≈ 2.55 µg/mL); MIC [15]: 7.6 µM (≈ 2.55 µg/mL); MIC [16]: 7.6 µM (≈ 2.55 µg/mL)
COc1ccc2cc([C@H](C)C(=O)O)ccc2c1 [NAPROXEN]	46																				inhibition [2]: inactive; IC50 [4]: Not Active
CC1(C)S[C@@H]2[C@H](NC(=O)[C@H](N)c3ccccc3)C(=O)N2[C@H]1C(=O)O [AMPICILLIN]									492 (≈ 172 µg/mL)	1240 (≈ 433 µg/mL)	744 (≈ 260 µg/mL)	372 (≈ 130 µg/mL)	372 (≈ 130 µg/mL)	372 (≈ 130 µg/mL)	372 (≈ 130 µg/mL)	372 (≈ 130 µg/mL)	744 (≈ 260 µg/mL)	248 (≈ 86.7 µg/mL)	248 (≈ 86.7 µg/mL)	248 (≈ 86.7 µg/mL)	
CC(Cc1ccc(O)c(O)c1)C(C)Cc1ccc(O)c(O)c1 (configuration not stated) [NORDIHYDROGUAIARETIC ACID]		4.49																			inhibition [2]: inactive; inhibition [3]: inactive
O=C1N/C(=N\c2nc(-c3ccccc3)cs2)S/C1=C\c1ccccc1Cl			23.4 (≈ 9.31 µg/mL)	17.6 (≈ 7 µg/mL)	23.4 (≈ 9.31 µg/mL)	23.4 (≈ 9.31 µg/mL)	23.4 (≈ 9.31 µg/mL)	23.4 (≈ 9.31 µg/mL)	100 (≈ 39.8 µg/mL)	100 (≈ 39.8 µg/mL)	25 (≈ 9.95 µg/mL)	25 (≈ 9.95 µg/mL)	25 (≈ 9.95 µg/mL)	100 (≈ 39.8 µg/mL)	50 (≈ 19.9 µg/mL)	25 (≈ 9.95 µg/mL)	50 (≈ 19.9 µg/mL)	25 (≈ 9.95 µg/mL)	25 (≈ 9.95 µg/mL)	50 (≈ 19.9 µg/mL)	MIC [11]: 17.6 µM (≈ 7 µg/mL); MFC [12]: 23.4 µM (≈ 9.31 µg/mL); MIC [13]: 17.6 µM (≈ 7 µg/mL); MIC [14]: 11.7 µM (≈ 4.66 µg/mL); MIC [15]: 11.7 µM (≈ 4.66 µg/mL); MIC [16]: 17.6 µM (≈ 7 µg/mL)
CN[C@@H]1[C@H](O[C@H]2[C@H](O[C@H]3[C@H](O)[C@@H](O)[C@H](N=C(N)N)[C@@H](O)[C@@H]3N=C(N)N)O[C@@H](C)[C@]2(O)C=O)O[C@@H](CO)[C@H](O)[C@H]1O [STREPTOMYCIN]									344 (≈ 200 µg/mL)	344 (≈ 200 µg/mL)	516 (≈ 300 µg/mL)	86 (≈ 50 µg/mL)	172 (≈ 100 µg/mL)	344 (≈ 200 µg/mL)	172 (≈ 100 µg/mL)	258 (≈ 150 µg/mL)	172 (≈ 100 µg/mL)	86 (≈ 50 µg/mL)	43 (≈ 25 µg/mL)	172 (≈ 100 µg/mL)	
